Converted amounts (≈) assume the structure as drawn.
Legend:
Bacillus subtilis = assay: Antibacterial activity against Bacillus subtilis ATCC 6633 after 18 hrs by microdilution method; assay type: functional; settings: ATCC 6633, 18 h
[1] = molecular target: T1, 11-beta-hydroxysteroid dehydrogenase 1 (Homo sapiens, UniProt P28845); assay: Inhibition of human 11beta-HSD1 expressed in HEK293 cells assessed as [3H]cortisol at 10 uM by scintillation proximity assay; assay type: cell-based
In short: (§1)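 Single-concentration screen at 10 μM by scintillation proximity assay, read as % inhibition. Microsomes were incubated with NADPH and [3H]-cortisone. The [3H]-cortisol formed was captured by a monoclonal antibody on protein A-coated SPA beads. Glycyrrhetinic acid served as positive control.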
Target sequence in this assay (P28845 whole entry, looked up): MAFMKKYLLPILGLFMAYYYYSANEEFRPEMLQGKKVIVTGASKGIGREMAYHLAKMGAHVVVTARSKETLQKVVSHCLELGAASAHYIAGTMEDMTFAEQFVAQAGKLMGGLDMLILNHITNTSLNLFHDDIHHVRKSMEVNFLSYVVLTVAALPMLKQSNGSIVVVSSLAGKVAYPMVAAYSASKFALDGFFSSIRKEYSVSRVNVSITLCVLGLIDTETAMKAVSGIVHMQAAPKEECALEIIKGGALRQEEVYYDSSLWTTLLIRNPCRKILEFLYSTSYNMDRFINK

[2] = tested on: Staphylococcus epidermidis; assay: Antibacterial activity against Staphylococcus epidermidis ATCC 12228 after 18 hrs by microdilution method; assay type: functional; settings: ATCC 12228, 18 h
[3] = molecular target: 11-beta-hydroxysteroid dehydrogenase 1 (Mus musculus, UniProt P50172); assay: Inhibition of mouse 11beta-HSD1 expressed in HEK293 cells assessed as [3H]cortisol by scintillation proximity assay; assay type: cell-based
Chain of 11-beta-hydroxysteroid dehydrogenase 1 (Mus musculus, UniProt P50172) (P50172 whole entry): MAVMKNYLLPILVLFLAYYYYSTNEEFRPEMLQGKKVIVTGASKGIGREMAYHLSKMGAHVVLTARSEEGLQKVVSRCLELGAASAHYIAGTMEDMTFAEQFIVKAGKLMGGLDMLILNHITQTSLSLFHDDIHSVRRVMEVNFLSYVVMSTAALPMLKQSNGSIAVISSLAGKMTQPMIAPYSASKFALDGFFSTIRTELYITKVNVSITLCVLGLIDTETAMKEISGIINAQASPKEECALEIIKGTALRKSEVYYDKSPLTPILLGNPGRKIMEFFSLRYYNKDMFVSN
In short: (§2)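 IC50 by scintillation proximity assay. Enzyme source was microsomes from HEK293 cells stably transfected with human or murine 11β-HSD1. Microsomes were incubated with NADPH and [3H]-cortisone. Product [3H]-cortisol was captured by a monoclonal antibody coupled to protein A-coated SPA beads. Glycyrrhetinic acid served as positive control.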

Micrococcus luteus = assay: Antibacterial activity against Micrococcus luteus ATCC 9341 after 18 hrs by microdilution method; assay type: functional; settings: ATCC 9341, 18 h
[4] = molecular target: 11-beta-hydroxysteroid dehydrogenase 1 (Mus musculus) (UniProt P50172); assay: Inhibition of mouse 11beta-HSD1 expressed in HEK293 cells assessed as [3H]cortisol at 10 uM by scintillation proximity assay; assay type: cell-based; in short: as §1
Chain of 11-beta-hydroxysteroid dehydrogenase 1 (Mus musculus) (P50172 whole entry, looked up): as the sequence (P50172 whole entry) above

[5] = molecular target: T1, 11-beta-hydroxysteroid dehydrogenase 1; assay: Inhibition of human 11beta-HSD1 expressed in HEK293 cells assessed as [3H]cortisol by scintillation proximity assay; assay type: cell-based; in short: as §2
Target sequence in this assay (P28845 whole entry): as the sequence (P28845 whole entry, looked up) above

Staphylococcus aureus = assay: Antibacterial activity against Staphylococcus aureus ATCC 25923 after 18 hrs by microdilution method; assay type: functional; settings: ATCC 25923, 18 h

Row | Structure (SMILES) | MIC (Bacillus subtilis) [µg/mL] | inhibition [1] [%] | MIC [2] [µg/mL] | IC50 [3] [nM] | MIC (Micrococcus luteus) [µg/mL] | inhibition [4] [%] | IC50 [5] [nM] | MIC (Staphylococcus aureus) [µg/mL]
1 | C=C(C)[C@H](O)CC[C@@H](COC(C)=O)[C@H]1CC[C@@]2(C)[C@@H]3CC[C@@H](C(=C)C)[C@@]4(CCC(=O)O)C[C@@]34CC[C@]12C | 12.5 (≈ 24.3 µM) |  | 25 (≈ 48.6 µM) |  | 12.5 (≈ 24.3 µM) |  |  | > 50
2 | C=C(C)[C@H](O)CC[C@@H](CO)[C@H]1CC[C@@]2(C)[C@@H]3CC[C@@H](C(=C)C)[C@@]4(CCC(=O)O)C[C@@]34CC[C@]12C | 6.3 (≈ 13.3 µM) | > 60 | 25 (≈ 52.9 µM) | 990 | 12.5 (≈ 26.4 µM) | > 60 | 1400 | 25 (≈ 52.9 µM)
3 | CC1COc2c(N3CCN(C)CC3)c(F)cc3c(=O)c(C(=O)O)cn1c23 (stereo not given) [OFLOXACIN] | 0.013 (≈ 0.036 µM) |  | 0.2 (≈ 0.553 µM) |  | 1.6 (≈ 4.43 µM) |  |  | 0.2 (≈ 0.553 µM)
4 | C=C(C)C(=O)CC[C@@H](COC(C)=O)[C@H]1CC[C@@]2(C)[C@@H]3CC[C@@H](C(=C)C)[C@@]4(CCC(=O)O)C[C@@]34CC[C@]12C | 25 (≈ 48.8 µM) |  | > 50 |  | > 50 |  |  | > 50
5 | C=C(C)[C@@H]1CC[C@@H]2[C@]3(CC[C@]4(C)[C@@H]([C@H]5CC[C@@H](C(C)(C)O)OC5)CC[C@@]24C)C[C@]13CCC(=O)O | > 50 |  | > 50 |  | > 50 |  |  | > 50

The next lines start with the values.

Row | MIC (Bacillus subtilis) [µg/mL] | inhibition [1] [%] | MIC [2] [µg/mL] | IC50 [3] [nM] | MIC (Micrococcus luteus) [µg/mL] | inhibition [4] [%] | IC50 [5] [nM] | MIC (Staphylococcus aureus) [µg/mL] | Structure (SMILES)
6 | 6.3 (≈ 13.3 µM) | > 60 | 12.5 (≈ 26.4 µM) | 240 | 3.1 (≈ 6.56 µM) | > 60 | 1900 | 25 (≈ 52.9 µM) | C=C(C)[C@@H]1CC[C@@H]2[C@]3(CC[C@]4(C)[C@@H]([C@H]5CC[C@H](C(C)(C)O)OC5)CC[C@@]24C)C[C@]13CCC(=O)O
7 | 12.5 (≈ 24.3 µM) |  | 25 (≈ 48.6 µM) |  | 12.5 (≈ 24.3 µM) |  |  | > 50 | C=C(C)[C@@H](O)CC[C@@H](COC(C)=O)[C@H]1CC[C@@]2(C)[C@@H]3CC[C@@H](C(=C)C)[C@@]4(CCC(=O)O)C[C@@]34CC[C@]12C
8 | 50 (≈ 105 µM) |  | > 50 |  | 50 (≈ 105 µM) |  |  | > 50 | C=C(C)[C@@H]1CC[C@@H]2[C@]3(CC[C@]4(C)[C@@H]([C@H](C)CC[C@H](O)C(C)(C)O)CC[C@@]24C)C[C@]13CCC(=O)O
9 | 6.3 (≈ 12.2 µM) | > 60 | 12.5 (≈ 24.3 µM) | 740 | 6.3 (≈ 12.2 µM) | > 60 | 2300 | 25 (≈ 48.6 µM) | C=C(C)[C@@H]1CC[C@@H]2[C@]3(CC[C@]4(C)[C@@H]([C@@H](C/C=C/C(C)(C)O)COC(C)=O)CC[C@@]24C)C[C@]13CCC(=O)O
10 |  | > 60 |  |  |  | > 60 | 1900 |  | C=C(C)[C@@H]1CC[C@@H]2[C@]3(CC[C@]4(C)[C@@H]([C@@H](CCC(=O)O)COC(C)=O)CC[C@@]24C)C[C@]13CCC(=O)O
11 | 3.1 (≈ 6.79 µM) |  | > 50 |  | 6.3 (≈ 13.8 µM) |  |  | > 50 | C=C(C)[C@@H]1CC[C@@H]2[C@]3(CC[C@]4(C)[C@@H]([C@H](C)C/C=C/C(C)(C)O)CC[C@@]24C)C[C@]13CCC(=O)O
